Experimental data taken from PMC7927141 (Molecular Pharmaceutics, 2021).
Like-named read-outs stand apart in the source and are kept apart here.

Legend:
Sk-ChA-1 cells = assay: In vitro cytotoxicity, SRB total protein assay, Sk-ChA-1; type: cell-based; settings: Homo sapiens
Summary of the method: (§1)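 Cells grown in RPMI 1640 with 10% FBS, penicillin/streptomycin and 2 mM L-glutamine at 37 °C, 5% CO2. Seeded at 5 × 10^4 cells/well and cultured 24 h. Then exposed 24, 48 or 72 h to free test compound (DMSO, 0.4% v/v final) or micelle-loaded test compound in HBS, 0–200 μM; HBS controls. After PBS wash, SRB total protein read at 564 nm, normalized to control. IC50 from sigmoidal variable-slope nonlinear regression.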

[1] = cited from earlier work
EGI-1 cells = assay: In vitro cytotoxicity, SRB total protein assay, EGI-1; type: cell-based; settings: Homo sapiens
Summary of the method: as §1

[2] = tested on: different types of cancer cell lines; settings: cited from earlier work
Mz-ChA-1 cells = assay: In vitro cytotoxicity, SRB total protein assay, Mz-ChA-1; type: cell-based, human
Summary of the method: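 Mz-ChA-1 cells in RPMI 1640 with 10% FBS, penicillin/streptomycin and 2 mM L-glutamine at 37 °C, 5% CO2. Seeded at 25 × 10^4 cells/well for slow growth, cultured 24 h. Then 24, 48 or 72 h with free test compound (DMSO, 0.4% v/v final) or micelle-encapsulated test compound in HBS, 0–200 μM; HBS-treated controls. PBS wash, SRB protein stain, absorbance 564 nm, viability versus control. IC50 by sigmoidal variable-slope curve fit.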

[3] = Biodistribution of Cy7-labeled curcumin micelles in mice; type: in vivo, BALB/c mice; settings: 4 and 24 h post-administration, iv 50 mg curcumin/kg in micelles
[4] = Circulation kinetics of Cy7-labeled curcumin micelles in mice; type: in vivo, BALB/c mice
Summary of the method: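 Female mice received 9% (w/w) curcumin-loaded Cy7-labelled mPEG-b-p(HPMA-Bz) micelles i.v. (500 mg polymer/kg, 100–200 μL). EDTA blood was drawn submandibularly at 1 min (set as 100% dose), 10 min and 1 h, and by cardiac puncture at 4 and 24 h. Plasma was ACN-extracted (1:4) and assayed for curcumin by C18 RP-HPLC at 425/254 nm. Parameters came from two-compartmental analysis.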

[5] = tested on: cancer cells (Neuro2A, EGI-1, TFK-1, Mz-ChA-1); assay: Association and uptake by flow cytometry and confocal microscopy; type: cell-based; settings: 20 μM, flow cytometry
Summary of the method: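 5 × 10^5 cells/well, grown 18 h. Medium replaced by nonsupplemented medium containing 20 μM test compound, free (0.4% DMSO final) or micelle-loaded, or Cy5-labelled micelles at 0.3 mg/mL. Incubated 1 or 4 h, rinsed twice with PBS, trypsinized, analysed by flow cytometry. Confocal imaging on coverslips after 0.5, 1 and 4 h at 37 °C, excitation 405/633 nm.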

Neuro2A cells = assay: In vitro cytotoxicity, SRB total protein assay, Neuro2A; type: cell-based, murine
Summary of the method: as §1

TFK-1 cells = assay: In vitro cytotoxicity, SRB total protein assay, TFK-1; type: cell-based; settings: Homo sapiens
Summary of the method: as §1

[6] = read-out: IC50 after 48 and 72 h
[7] = female, BALB/c, mouse, plasma, iv, 7.8 mg/kg
[8] = iv, 50 mg curcumin/kg, two-compartmental

COc1cc(/C=C/C(=O)CC(=O)/C=C/c2ccc(O)c(OC)c2)ccc1O [free curcumin, curcumin]
IC50 (Sk-ChA-1 cells; 24 h): 33.9 ± 1.3 µM
IC50 (Sk-ChA-1 cells; 48 h): 21.5 ± 0.4 µM
IC50 (Sk-ChA-1 cells; 72 h): 21.3 ± 0.4 µM
IC50 (Sk-ChA-1 cells; [6]): ~20 µM
AUC ([1]; 50 mg/kg in mice, noncompartmental analysis, ref 63 (Gao et al.)): 60.3 µg·h/mL
normalized AUC ([1]; two studies): 1.2 (μg·h/mL)/(mg/kg)
IC50 (EGI-1 cells; EGI-1, 24 h): 21.7 ± 0.5 µM
IC50 (EGI-1 cells; EGI-1, 48 h): 18.2 ± 0.3 µM
IC50 (EGI-1 cells; EGI-1, 72 h): 19.1 ± 0.3 µM
IC50 (EGI-1 cells; EGI-1, read-out: IC50 after 48 and 72 h): ~20 µM
IC50 ([2]; read-out: IC50 mean ± SD): 21 ± 17 µM
IC50 ([2]; read-out: IC50 range): 1 to 100 µM
IC50 (Mz-ChA-1 cells; Homo sapiens, 24 h, Mz-ChA-1, 24 h exposure): 48 µM
IC50 (Mz-ChA-1 cells; Homo sapiens, 48 h, Mz-ChA-1, 48 h exposure): 38.4 ± 1.4 µM
IC50 (Mz-ChA-1 cells; Homo sapiens, 72 h, Mz-ChA-1, 72 h exposure): 37.8 ± 1.1 µM
IC50 (Mz-ChA-1 cells; Mz-ChA-1, 24 h exposure): 47.6 ± 1.6 µM
curcumin concentration in the different organs [3]: 0.2–3 μg/g tissue
t1/2α relative to that reported for free curcumin ([4]; curcumin after iv curcumin-loaded micelles vs literature free curcumin): ~5 times
AUC(0-inf) [4, 7]: 319 µg·h/mL
clearance [4, 7]: 2.62 mL/min/kg
initial phase t1/2α ([4]; iv, 50 mg curcumin/kg as curcumin-loaded micelles): 6.7 min
V1 [4, 8]: 0.086 L/kg
V2 [4, 8]: 0.344 L/kg
loaded curcumin eliminated during the first hour ([4]; iv, 50 mg/kg curcumin in micelles): 90%
time of incubation until intracellular detection [5]: ≤ 1 h
IC50 (Neuro2A cells; 24 h exposure): 83.8 ± 13.5 µM
IC50 (Neuro2A cells; Mus musculus, N2a, 24 h, 24 h exposure): 84 µM
IC50 (Neuro2A cells; Mus musculus, N2a, 48 h, 48 h exposure): 15.6 ± 0.8 µM
IC50 (Neuro2A cells; Mus musculus, N2a, 72 h, 72 h exposure): 23.3 ± 1.2 µM
IC50 (TFK-1 cells; 24 h): 27.7 ± 0.9 µM
IC50 (TFK-1 cells; 48 h): 20.1 ± 0.9 µM
IC50 (TFK-1 cells; 72 h): 17.5 ± 0.5 µM
IC50 (TFK-1 cells; [6]): ~20 µM
